Screening data deposited in PubChem BioAssay by several laboratories.
Shown are actives, neighbours in structure and some others; about 1.8% of the full set was active somewhere.
EBI2 block: EBI2 receptor antagonists, beta-arrestin recruitment, primary screen, cell-based, luminescence, 7a,25-OHC stimulation, uHTS; 7a,25-OHC stimulated; inhibition, % at 5 µM; hit rate 0.81% among 360,000; in the data active = inhibition above about 38%;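 also: enzyme fragment complementation signal reports receptor beta-arrestin coupling in cells; 0% = agonist plus DMSO wells and 100% = wells without agonist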
APJ agonist: agonists of human apelin receptor APJ, primary screen, CHO-K1 cells, PathHunter beta-arrestin, luminescence; activation, % at 20 µM; AID 2520, 2010; P35414; hit rate 0.11% among 330,000; 0% DMSO wells, 100% apelin;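 active = activation more than six SD over the plate average, tested at 20 µM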;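 also: 0% = DMSO alone and 100% = apelin-13 at 10 nM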
Target sequence (P35414 whole entry, looked up): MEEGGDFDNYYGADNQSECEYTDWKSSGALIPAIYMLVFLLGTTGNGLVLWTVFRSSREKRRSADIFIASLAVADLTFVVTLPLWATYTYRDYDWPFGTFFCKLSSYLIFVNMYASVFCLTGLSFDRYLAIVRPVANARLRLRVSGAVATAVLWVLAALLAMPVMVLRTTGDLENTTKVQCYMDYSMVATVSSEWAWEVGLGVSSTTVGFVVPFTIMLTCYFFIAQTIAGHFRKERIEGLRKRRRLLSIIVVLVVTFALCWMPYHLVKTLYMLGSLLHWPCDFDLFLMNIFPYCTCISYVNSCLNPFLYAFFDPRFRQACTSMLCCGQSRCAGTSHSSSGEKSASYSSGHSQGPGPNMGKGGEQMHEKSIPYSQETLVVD
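Test system: CHO-K1 APJ beta-arrestin complementation cell line. Amount: cell density 1000 per well. Controls: DMSO negative, 10 nM Apelin-13 positive. Signal: luminescent beta-gal fragment complementation, chemiluminescent substrate. Read-out basis: agonist-driven arrestin binding to APJ. Timing: compound stimulation 90 min at 25 °C, detection 60 min.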
CCR6 antag: CCR6 receptor antagonists, primary screen, cell-based, CHO-K1, luminescence, beta-arrestin, uHTS. C-C chemokine receptor type 6 (Homo sapiens), P51684. CHO-K1 CCR6 PathHunter beta-arrestin, CCL20-stimulated. inhibition, % at 20 µM. hit rate 0.49% among 340,000. AID 493098, 2011;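 active = compounds whose inhibition of the agonist-driven luminescence signal at 20 µM reaches about 50%, limit read from the data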;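 also: cells stimulated with CCL20 at 14 nM final; plate controls were DMSO with CCL20 for no effect and DMSO without agonist for full effect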
B2AR ag: beta2AR agonists driving receptor internalization, primary screen, cell-based, FAP fluorogen, flow cytometry. hit rate 0.43% among 340,000. Am2.2-beta2AR cells. response, % (no concentration beside the values). Beta-2 adrenergic receptor (Homo sapiens), P07550. AID 504454, 2011;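 active = response above a set limit, near 3 SD of response in nonfluorescent compounds, cut at about 42% in these data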
CXCR6 block: CXCR6 receptor inhibitors, primary screen, cell-based, beta-arrestin, luminescence, CHO-K1 PathHunter, 1536-well; hit rate 0.36% among 360,000; inhibition, % at 20 µM; AID 602244, 2012; in the data active = inhibition above about 34%, passing the limit was not always enough;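 also: antagonist mode with CXCL16 agonist at 10 nM final; 0% = 10 nM CXCL16 with DMSO and 100% = unstimulated wells without agonist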
APJ antag: antagonists of human apelin receptor APJ, primary screen, CHO-K1 cells, beta-arrestin complementation, luminescence; P35414; inhibition, % at 20 µM; hit rate 0.32% among 330,000;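 active = inhibition above about 40% at 20 µM, limit read from the data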;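 also: cells challenged with 10 nM apelin-13 agonist together with compound; plate controls were apelin-13 plus DMSO wells for no effect and DMSO wells lacking apelin-13 for full effect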
Numbers without * were called inactive; . = no result given.

SMILES	EBI2 block	APJ agonist	CCR6 antag	B2AR ag	CXCR6 block	APJ antag
Cc1ccc(S(=O)(=O)NC2=C(N3CCN(Cc4ccccc4)CC3)C(=O)c3ccccc3C2=O)cc1	2	2	54*	53*	5	-33
CCCCCCCCOC(=O)c1cc([N+](=O)[O-])c(Sc2ncnc3nc[nH]c23)c([N+](=O)[O-])c1	-33	.	43	99*	9	.
C[C@H]1CN([C@@H](C)CO)C(=O)c2cc(NC(=O)C3CCCCC3)ccc2O[C@H]1CN(C)C(=O)Nc1ccc2c(c1)OCO2	3	0	1	-2	2	-2
O=C(NC(=S)Nc1ccc2oc(-c3cccnc3)nc2c1)c1cccc(Cl)c1	17	0	54*	26	32	20
CCN1CCN(C(=O)/C=C/c2ccc(OC)c(OC)c2)CC1	-1	1	5	-3	0	-20
COc1ccc(-c2nnc(N3CCCCC3)c3ccccc23)cc1	7	-1	9	0	5	5
O=C(NC(=S)Nc1ccc(Oc2ccccc2)cc1)c1ccc(Cl)cc1	-7	0	46	-11	28	16
Cc1nnsc1NC(=O)OCc1ccc(C(F)(F)F)cc1	9	-1	-8	-6	-8	5
COc1ccc(-c2coc3c(C(=O)NCc4ccc(OC)c(OC)c4)cccc23)c(C)c1	0	.	.	.	5	.
Cn1cnc([N+](=O)[O-])c1Sc1nc(N)nc2c1ncn2C1CC(O)C(CO)O1 (configuration not stated)	-1	.	-2	1	-3	.
O=C(c1ccc(Cl)c(S(=O)(=O)N2CCOCC2)c1)N1CCN(c2ccccn2)CC1	-7	-3	10	-7	2	16
COc1ccc(N=C2S/C(=C\c3ccc(Cl)c([N+](=O)[O-])c3)C(=O)N2CCN(C)C)cc1	62*	0	25	34	17	19
NC(N)=N/N=C/c1ccc(OCc2ccc(Cl)cc2)cc1	-30	5	.	58*	9	-28
O=C(CSc1nnc(-c2ccccn2)n1Cc1ccccc1)N1CCCC1	-1	0	4	-13	1	11
O=C(Nc1ccc(C(=O)NCc2ccc(F)cc2)cc1)C1=CSCCO1	3	-2	4	-9	2	-8
CCN1C(=O)/C(=C/C=C2/Sc3ccc4ccccc4c3N2CCO)SC1=S	12	-3	51*	-90	9	27
COc1ccc(-c2[nH]n(-c3ccc([N+](=O)[O-])cc3)c(=O)c2C=NCc2ccc(F)cc2)cc1	14	-3	8	4	-4	-18
Cc1ccc(OCCCN2C(=O)C(=O)c3cccc(C)c32)cc1	8	-10	57*	-17	19	38
CCN(C(=O)COC(=O)C(c1ccccc1)c1ccccc1)c1c(N)n(Cc2ccccc2)c(=O)[nH]c1=O	1	.	9	1	3	.
O=C(/C=C/c1ccccc1Cl)NCCc1ccccc1	33	-2	17	2	-6	-3
Nc1ccc(C(=O)N2CCN(S(=O)(=O)/C=C/c3ccccc3)CC2)cc1[N+](=O)[O-]	2	-1	10	4	-11	10
CCC(C)C(=O)N1c2ccccc2C(=C2SC(C(=O)OC)=C(C(=O)OC)S2)C(=S)C1(C)C (configuration not stated)	52*	-9	43	6	23	39
CN(C)C(=S)N=Nc1[nH]c2ccccc2c1O	.	-3	63*	.	.	12
O=C1ON=C(c2ccccc2)/C1=C/c1ccc(-c2ccccc2[N+](=O)[O-])o1	18	.	23	96*	17	.
COc1ccc(CNCC(O)(c2ccccc2)c2ccc(F)cc2)cc1 (configuration not stated)	0	-3	16	3	-5	3
CC(C)(C)C1CCc2c(C(=O)N/N=C/c3cccs3)csc2C1 (configuration not stated)	15	-4	16	94*	-6	6
CC(C)c1ccc2c(c1)CCC1C(C)(CN)CCCC21C (configuration not stated)	-7	.	37	43*	8	.
Cc1ccc(Cl)c2c1=NC(=O)C=2c1[nH]c(=S)[nH]c1O	-6	-8	45	-4	17	41*
